Compound activity as filed in PubChem BioAssay.
CHOP UPR activ: activators of apoptotic CHOP UPR arm, primary screen, cell-based, CHO-CHOP luciferase reporter, luminescence, uHTS. UPR activation; percent of tunicamycin response over DMSO baseline. activation, % at 10 µM. hit rate 0.34% among 330,000;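 active = at 10 µM dose, activation of 40% or more, normalized to positive control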;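 also: 100% = tunicamycin at 10 µg/mL and 0% = DMSO alone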
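Assay system: CHO cells with stable CHOP pathway luciferase reporter; Buffer or medium: F12 plus 10% serum; Times: 16-18 h cell attachment, then 6 h compound exposure, 37 °C; Signal: luciferase luminescence; Read-out basis: percent activation relative to tunicamycin control; Control set: tunicamycin high control, DMSO low control.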
CHOP inhibitor: inhibitors of CHOP promoter induction, primary screen, cell-based, unfolded protein response, luciferase reporter | hit rate 3.8% among 220,000 | CHO-K1 CHOP-promoter luciferase, tunicamycin-induced, 15-18 h | inhibition, % at 10 µM;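 active = compounds that reduced the stress-induced luciferase reporter signal by more than about 70% of percent inhibition, limit read from the data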;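 also: 0% = tunicamycin plus vehicle and 100% = wells without tunicamycin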
Dynein cargo inh: inhibitors of GR-EGFP nuclear translocation, primary screen, dynein cargo transport inhibitor project, imaging, high-content, 3617.4 mouse cells; test concentration mostly 20 µM; stimulated with dexamethasone, 1 µM; hits give low values; z-score, hits read low; hit rate 0.47% among 220,000;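 active = plate z-score of nuclear minus cytoplasmic receptor signal below a set negative limit, without overly bright fluorescence or cell loss, cut at about -3.5 in these data, passing the limit was not always enough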;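 also: z-score of nuclear minus cytoplasmic ring GR-EGFP intensity difference per well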
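Also added – dexamethasone, 1.0 µM final · Buffer or medium – tet-free, stripped-serum medium · Schedule – induction 48 h, compound 1 h, agonist 30 min · Detection – formaldehyde fixation, Hoechst nuclear stain, 10x automated fluorescence imaging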
Beta2AR agonist: beta2AR agonists driving receptor internalization, primary screen, cell-based, FAP fluorogen, flow cytometry. Beta-2 adrenergic receptor (Homo sapiens), P07550. Am2.2-beta2AR cells. response, % (concentration not given with the values). hit rate 0.43% among 340,000. AID 504454, 2011;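 active = response above a set limit, near 3 SD of response in nonfluorescent compounds, cut at about 42% in these data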
Target sequence (P07550 whole entry, looked up): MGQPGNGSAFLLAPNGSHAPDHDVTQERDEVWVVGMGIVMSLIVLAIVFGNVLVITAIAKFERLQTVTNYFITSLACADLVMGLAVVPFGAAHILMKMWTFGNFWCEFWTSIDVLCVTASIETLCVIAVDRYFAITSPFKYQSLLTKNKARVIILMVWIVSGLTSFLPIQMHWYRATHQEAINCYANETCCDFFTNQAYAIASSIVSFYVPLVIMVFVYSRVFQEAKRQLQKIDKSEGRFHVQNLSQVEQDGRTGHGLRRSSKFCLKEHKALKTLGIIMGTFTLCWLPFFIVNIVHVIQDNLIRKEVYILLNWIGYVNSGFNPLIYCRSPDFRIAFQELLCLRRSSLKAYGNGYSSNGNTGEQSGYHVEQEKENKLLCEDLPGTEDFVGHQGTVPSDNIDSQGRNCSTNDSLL
p-CIP stab down: p/CIP-EGFP fusion destabilizers, primary screen, fluorescence, F442A cells. AID 1984, 2009. decrease of EGFP signal, % at 10 µM. 16 h. Q05BA5. hit rate 0.01% among 290,000;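 active = EGFP signal decrease of at least 30% at 10 µM or well 3 SD below plate mean, unless failing retest; inactive = the rest, including hits failing retest or dose response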
XBP1 UPR activ: activators of adaptive XBP1 UPR arm, primary screen, cell-based, CHO-XBP1 luciferase reporter, luminescence, uHTS; IRE1-XBP1 UPR activation; percent of tunicamycin response, DMSO as zero; activation, % at 20 µM; hit rate 0.33% among 330,000;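 active = versus positive control, 20 µM dose yields 30% or more activation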;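 also: 100% = tunicamycin at 10 µg/mL and 0% = DMSO only wells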
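Material: CHO-XBP1 cells stably carrying IRE1-XBP1-driven luciferase reporter | Medium: F12 with 10% serum | Compound dosing: 20 µM single concentration, DMSO 1% | Incubation: Overnight seeding at 37 °C, 6 h compound treatment at 37 °C | Detection: Steady-Glo luminescence read | Read-out basis: % activation of reporter signal versus tunicamycin and DMSO controls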
Dynein inh conf: dynein cargo transport inhibitors, GR-EGFP translocation, confirmation, imaging, high-content imaging, GR-EGFP cells; calls only at 20 µM; 3617.4 GR-EGFP nuclear translocation imaging, dexamethasone-induced; hit rate 69% among 1,000; shares compounds with Dynein cargo inh;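 active = inhibition of receptor movement into the nucleus at or above a set limit in both runs, with normal cell brightness and cell count; inconclusive = limit reached in only one run, brightness and count normal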;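 also: dexamethasone at 1 µM final in well for 30 min; nuclear minus cytoplasmic GR-EGFP mean intensity difference in channel 2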
CHOP inh conf: retest of CHOP induction inhibitors, confirmation, cell-based. hit rate 45% among 2,100. CHO-CHOP promoter luciferase reporter, tunicamycin-induced, luminescence. shares compounds with CHOP inhibitor. inhibition, % at 10 µM;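 active = mean of three repeat readings of reporter signal inhibition above a set limit, cut at about 70% in these data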;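 also: 0% = tunicamycin plus vehicle and 100% = wells lacking tunicamycin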
Numbers without * were called inactive; i = inactive; ? = inconclusive; . = not tested or not shown; + = active, no number. This is one part of a sample in which hits are shown more often than they occur.

SMILES | CHOP UPR activ | CHOP inhibitor | Dynein cargo inh | Beta2AR agonist | p-CIP stab down | XBP1 UPR activ | Dynein inh conf | others
C[C@H]1CCC/C=C/C2C[C@H](O)CC2[C@H](O)/C=C/C(=O)O1 (stereo partly drawn) | 107.4* | . | 0.438 | 36.3 | 17.3 | 14.4 | .
CCCN(CCC)[C@H]1CCc2c(F)ccc(O)c2C1 | . | -4.2 | . | . | . | . | .
COC(=O)CCCC(NC(=S)N1CC2C[C@@H](C1)Cn1c2cccc1=O)C(=O)OC (stereo partly drawn) | -2.6 | . | . | 1.2 | -2.9 | 5.2 | .
BrCC(Br)(Br)Br | -0.6 | . | . | 4.5 | . | 3.1 | .
COc1ccc(OC)c(N2C(=O)NC(=O)/C(=C/c3ccc([N+](=O)[O-])s3)C2=O)c1 | 0.6 | -69.9 | -5.34* | -6.4 | -25.3 | -2.1 | +
C[C@H]1C(=O)O[C@@H]2CCN3CC=C(COC(=O)[C@](C)(O)[C@]1(C)O)[C@H]23 | -1.6 | . | . | -4.6 | . | -3.8 | .
CN1C(=O)C2C[C@@]3(Br)c4ccccc4N(OOSc4ccccc4)[C@H]3N2C(=O)[C@@H]1Cc1ccccc1 (stereo partly drawn) | 1.7 | . | . | 3.2 | . | -0.6 | .
CN1CCN(c2ccc([N+](=O)[O-])c3no[n+]([O-])c23)CC1 | . | 106.8* | -4.68* | 21.2 | -69.6 | . | i
Cc1cccc(N2C(=O)NC(=O)/C(=C\C=C\c3ccco3)C2=O)c1 | 9.7 | 17.5 | -4.96* | 69.2* | -18.8 | 2.8 | +
COc1ccc(C(=O)Oc2cccc3cccnc23)cc1S(=O)(=O)N1CCOCC1 | 1.2 | -2.2 | 0.0301 | 1.5 | -12.9 | 5.5 | .
Cc1cccc(N2C(=O)NC(=O)/C(=C/c3ccc([N+](=O)[O-])o3)C2=O)c1 | . | -4.4 | -1.71 | . | -11.7 | . | .
CC1(C(=O)O)C2CCC(O2)C1(C)C(=O)O (stereo not drawn) | . | -4.1 | . | . | . | . | .
CC(=NCCN(C)C)c1c(O)n(Cc2ccccc2)c(=O)[nH]c1=O | -0.2 | 6.7 | -0.0197 | 7.2 | -7.7 | -1.8 | .
COc1ccc(Oc2cc(NC(=O)c3nn(C)cc3[N+](=O)[O-])cc([N+](=O)[O-])c2)cc1 | 16.6 | -54.2 | -3.99* | 12.3 | -25.7 | 1.7 | +
Nc1c(C(=O)NC2CCCC2)c2nc3ccccc3nc2n1CC1CCCO1 (stereo not drawn) | 0.8 | 75.7* | 0.312 | 11.6 | -11.9 | 1.8 | .
Oc1ccc(CC2(N3CCCC3)CCCCC2)cc1 | 1.3 | . | . | -0.8 | 4.0 | -2.4 | .
C=C1C(=O)O[C@H]2C[C@@H](C)[C@@H]3C=CC(=O)[C@@]3(C)C[C@H]12 | 7.3 | 105.4* | -3.85* | . | -41.2 | -6.2 | + | CHOP inh conf=89.6*
Cc1nn(Cc2ccccc2)c(C)c1C=C1C(=O)NC(=S)NC1=O | 6.6 | 1.1 | -4.68* | 6.8 | -1.4 | -2.5 | i
C=CCN1C(=O)NC(=O)/C(=C/C=C/c2ccccc2)C1=O | . | 15.1 | -4.88* | 74.6* | 0.7 | . | +
Cc1c(C=C2C(=O)NC(=O)NC2=O)c(=O)n(-c2ccccc2)n1C | 1.2 | 8.3 | 0.736 | 4.7 | -0.9 | 0.5 | .
Cc1cc([N+](=O)[O-])c(Cl)cc1NC(=O)C(C)C | -0.7 | 49.2 | 0.987 | -2.2 | 5.0 | -0.8 | .
CNc1cc(Cl)c2nonc2c1[N+](=O)[O-] | . | 106.9* | -6.95* | 106.0* | -25.7 | . | ?
CN(C)c1ccc(/C=C/C=C2/C(=O)NC(=O)N(c3ccccc3)C2=O)cc1 | . | 83.9* | -0.267 | -603.0 | -33.2 | . | .
COc1cccc(C2CC3C(=O)C=CC2N3Cc2ccccc2)c1 (stereo not drawn) | 1.6 | -37.2 | -3.78* | 8.6 | -8.4 | 3.8 | +
C=CCN1C(=O)/C(=C/c2cc(C)n(-c3cccnc3)c2C)C(=O)NC1=S | . | -58.4 | -6.46* | 20.4 | -20.7 | . | i
SMILES | CHOP UPR activ | CHOP inhibitor | Dynein cargo inh | Beta2AR agonist | p-CIP stab down | XBP1 UPR activ | Dynein inh conf | others
CCN(CC)c1ccc(/C=N/c2sc3c(c2C#N)C2CCN3CC2)c(O)c1 | . | 51.4 | -3.73 | -400.6 | -2.2 | . | +
O=C1NC(=O)N(CCc2ccc(F)cc2)C(=O)/C1=C\C=C\c1ccccc1 | . | 72.6* | -4.08* | 9.7 | -4.7 | . | +
CC1=NN=C(c2ccc(N)cc2)c2cc3c(cc2C1)OCO3 | -3.4 | 18.4 | . | -3.4 | . | -4.6 | .
Nc1c(C(=O)NCC2CCCO2)c2nc3ccccc3nc2n1Cc1ccco1 (stereo not drawn) | 1.8 | 17.8 | -0.42 | 4.8 | -34.1 | 1.9 | .
O=[N+]([O-])c1ccc(Cl)c([N+](=O)[O-])c1 | 36.0 | . | . | 58.5* | . | -7.8 | .
Cc1cc(C=C2C(=O)NC(=O)NC2=O)c(C)n1-c1cccnc1 | 1.8 | 2.9 | -0.732 | 6.5 | 6.6 | -2.3 | .
C[C@]12CC[C@@H](O)CC1CC[C@@H]1[C@@H]2CC[C@]2(C)C(=O)CC[C@@H]12 (stereo partly drawn) | . | -2.3 | . | . | . | . | .
CC1(C)C[C@H]2C=C(C=O)[C@]3(C=O)C[C@]3(C)[C@H]2C1 | -9.2 | 109.2* | -5.09 | 22.7 | -3.5 | -8.7 | + | CHOP inh conf=127.6*
Cc1cc([N+](=O)[O-])c2ccccc2[n+]1[O-] | -4.1 | 104.3* | -4.55* | 7.7 | -11.8 | -6.1 | +
CCOC(=O)C(=CNc1ccc(C(O)(C(=O)OCC)C(F)(F)F)cc1C)C(=O)OCC (stereo not drawn) | 0.8 | 89.5* | 0.729 | 6.0 | -19.0 | 0.6 | .
C=CCN1C(=O)NC(=O)/C(=C/c2ccc(OC)c(CSc3ccccn3)c2)C1=O | 0.4 | -50.7 | -0.747 | -6.5 | -13.7 | 0.0 | .
CN(C)c1nc(OCCNC(=O)COc2ccc(Cl)cc2Cl)nc(N2CCCCC2)n1 | 1.5 | 94.2* | -1.12 | -28.3 | 21.7 | 0.4 | .
CC1Cc2cc3c(cc2C(c2ccc(N)cc2)=NN1)OCO3 (stereo not drawn) | . | -20.4 | . | . | . | . | .
CCOc1ccccc1NC(=O)N1CCC2(CC1)OCCO2 | -0.4 | 0.0 | -0.429 | 11.6 | -5.1 | -2.2 | .
CC1CCN(C(CC(=O)c2ccccc2)C(=O)c2ccccc2)CC1 (stereo not drawn) | . | . | . | 14.4 | . | . | .
O=C(O)CCCOc1ccc(Cl)cc1Cl | . | . | . | -2.3 | . | . | .
N#CC(C#N)=Cc1ccc(C=C(C#N)C#N)cc1 | . | -31.7 | -4.3* | 13.9 | 5.7 | . | ?
